The text below walks through data of ChEMBL document CHEMBL4765243, “Discovery of Novel Bromophenol-Thiosemicarbazone Hybrids as Potent Selective Inhibitors of Poly(ADP-ribose) Polymerase-1 (PARP-1) for Use in Cancer” (J Med Chem, 2019).

In series [1] the test system is SK-OV-3. The experiment in a line: animal or person. The conditions noted are these: Mus musculus, SK-OV-3, po, 504 h, read-out: INH.
Series [2] in a line: Total plasma clearance in Sprague-Dawley rat at 2 mg/kg, iv by LC/MS/MS analysis. In kind it is ADME, organism-based. The essentials: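 Male Sprague-Dawley rats, 4 per group, dosed once orally at 10 mg/kg or intravenously at 2 mg/kg. Blood taken from the saphenous vein for plasma. Drug levels measured by LC-MS-MS, with parameters derived by noncompartmental analysis.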
In series [3] the target is Poly [ADP-ribose] polymerase 1 (Homo sapiens, UniProt P09874). The experiment in a line: Inhibition of PARP-1 in human SKOV3 cells assessed as decrease in MCM2 protein expression level at 2.5 to 10 uM incubated for 48 hrs by western blot analysis. In kind it is cell-based. As to conditions: SK-OV-3, dose 2.5-10 µM. Summed up: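 SK-OV-3 cells were grown in McCOY's 5A, seeded in 6-well plates and treated for 48 h. Lysate proteins were separated by 8-15 % SDS-PAGE and transferred to PVDF membranes. Membranes were blocked in 5 % nonfat milk, probed with primary antibody overnight at 4 °C and with HRP secondary antibody for 1 h at room temperature, then detected by enhanced chemiluminescence. Images are representative of 3 independent experiments.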

The test system of series [4] is SK-OV-3. The experiment in a line: Induction of apoptosis in human SKOV3 cells assessed as decrease in Bcl-2 expression at 2.5 to 10 uM incubated for 48 hrs by western blot analysis. The class given is functional, cell-based. As to conditions: dose 2.5-10 µM.

Active and inactive are the calls of the source. No cut-off for these calls is given here.

As usually defined, the clearance is the rate of elimination divided by the concentration.

Sequence of Poly [ADP-ribose] polymerase 1 (P09874 whole entry): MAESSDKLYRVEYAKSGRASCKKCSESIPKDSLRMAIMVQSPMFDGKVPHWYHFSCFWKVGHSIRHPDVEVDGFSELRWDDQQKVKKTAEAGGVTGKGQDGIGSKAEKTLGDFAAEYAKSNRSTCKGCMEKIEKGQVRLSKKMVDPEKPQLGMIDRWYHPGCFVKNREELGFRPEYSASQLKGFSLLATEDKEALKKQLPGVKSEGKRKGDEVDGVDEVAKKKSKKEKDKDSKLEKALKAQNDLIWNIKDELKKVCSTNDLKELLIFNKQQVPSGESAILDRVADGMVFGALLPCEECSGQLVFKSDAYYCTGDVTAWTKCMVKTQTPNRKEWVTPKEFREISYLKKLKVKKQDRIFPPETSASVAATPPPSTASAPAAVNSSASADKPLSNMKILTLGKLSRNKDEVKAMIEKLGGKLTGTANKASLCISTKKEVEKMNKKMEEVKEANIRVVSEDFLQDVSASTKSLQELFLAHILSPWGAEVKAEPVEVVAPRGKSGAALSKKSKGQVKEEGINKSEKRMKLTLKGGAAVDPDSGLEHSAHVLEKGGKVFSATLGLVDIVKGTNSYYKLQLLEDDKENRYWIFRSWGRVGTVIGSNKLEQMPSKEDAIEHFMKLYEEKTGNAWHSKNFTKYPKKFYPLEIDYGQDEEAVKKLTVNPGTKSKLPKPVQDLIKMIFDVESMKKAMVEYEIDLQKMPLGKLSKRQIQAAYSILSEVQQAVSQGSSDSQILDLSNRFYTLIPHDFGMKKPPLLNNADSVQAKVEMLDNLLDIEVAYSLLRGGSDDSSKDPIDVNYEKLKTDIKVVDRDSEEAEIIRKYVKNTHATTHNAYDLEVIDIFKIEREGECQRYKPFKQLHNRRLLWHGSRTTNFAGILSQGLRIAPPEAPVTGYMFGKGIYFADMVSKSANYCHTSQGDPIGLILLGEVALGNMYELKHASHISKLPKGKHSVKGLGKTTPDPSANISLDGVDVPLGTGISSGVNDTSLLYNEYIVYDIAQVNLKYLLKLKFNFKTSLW

For the compound `COc1cc(/C=N/NC(N)=S)c(Br)c(Br)c1OC`, the inhibition in vivo at 25 mg/kg in series [1] turned out to be 70%. In series [2], this compound showed a clearance of 88.7 mL/min/kg. The inhibition entry in series [3] is “Active”. In series [4], the outcome was Active.
